Here are results for 2 compounds from ChEMBL document CHEMBL4118256, “Second Generation of Mannich Base-Type Derivatives with in Vivo Activity against Trypanosoma cruzi” (J Med Chem, 2018).

Data set [1] has as its system Mus musculus. In words: Hepatotoxicity in Balb/c mouse infected with Trypanosoma cruzi MHOM/Pe/2011/Arequipa DTU 5 trypamastigotes assessed as increase in ratio of serum ALT to GPT level at […], po once daily for 5 consecutive days starting from day 75 post infection measured on day 127 post infection by biochemical analysis relative to control. The data set is classed as toxicity, organism-based. The following applies: in vivo.

Data set [2] concerns Mus musculus. Nature of the data set: Cardiotoxicity in Balb/c mouse infected with Trypanosoma cruzi MHOM/Pe/2011/Arequipa DTU 5 trypamastigotes assessed as decrease in ratio of creatine kinase in muscle to brain at […], po once daily for 5 consecutive days starting from day 10 post infection measured on day 16 post infection by biochemical analysis relative to control. The data set is classed as toxicity, organism-based. Also on record: scale not given: the % may be the effect or the level left. The following applies: in vivo. The method in brief: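 Serum clinical chemistry in Arequipa-infected female BALB/c mice. Oral 20 mg·kg-1 per day for 5 days, started day 10 or day 75 pi. Samples taken at day 16 pi or day 81 pi, and on necropsy day. Markers: CK-MB and LDH (U/L), AST, ALT and alkaline phosphatase (U/L), total bilirubin. Results scored relative to infected untreated controls; uninfected reference n = 15.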

Bounds are passed on as bounds.

Regarding `COc1ccc(C(=O)CCN2CCN(c3ccc([N+](=O)[O-])cc3)CC2)cc1`, the Activity entry in the data set with Mus musculus [1] is listed as “<= 10%”.

As to `COc1ccc(C(=O)CCN2CCN(c3ccc(Cl)cc3)CC2)cc1`, the Activity result with Mus musculus [2] is “<= 20%”.
